PGC1a Ac signal = compounds raising PGC1a acetylation signal, primary screen, PGC1a modulator project, cell-based, U2OS, AlphaScreen, signal-increasing mode; activation, % at 15.6 µM; 0.21% of 350,000 active; overnight;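 active = every replicate reaching activation of at least 50%, whatever the mean replicate activation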;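 note: hits raise the AlphaScreen acetylation signal above neutral controls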
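System: flag-PGC1a/GCN5 U2OS cells / Input: 7000 cells/well / Compound: single test concentration per compound / Incubation: overnight compound treatment, 37 °C / Technique: AlphaScreen on lysates with anti-acetyl-lysine antibody, acceptor and donor beads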
G6PC hep suppr = suppressors of forskolin-stimulated G6PC mRNA, dose response, PGC-1a acetylation activator project, cell-based, hepatocytes, RT-qPCR, cherry-picked samples. AID 743463, 2014. G6PC suppression (normalized activity, % of positive control; higher = more suppression), % at 26 µM. shares compounds with PGC1a Ac signal. 240 tested, under 10 active. primary mouse hepatocytes;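 active = dose curves showing G6PC suppression whose half-maximal dose is at most twice the top valid dose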;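 note: G6PC expression relative to GAPDH housekeeping gene as delta delta Ct; 0% = median of neutral control wells and 100% = median of positive control wells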
PCK1 hep suppr = suppression of PCK1 mRNA in primary hepatocytes, dose response, PGC-1a acetylation activator project, cell-based, primary mouse hepatocytes, RT-qPCR, cherry-pick; shares compounds with PGC1a Ac signal; forskolin-stimulated; PCK1 expression decrease, unspecified at 26 µM; 230 tested, under 10 active;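 active = compounds lowering PCK1 expression whose fitted half-maximal concentration is at most twice the top tested dose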;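 note: values are delta delta Ct of PCK1 relative to GAPDH; higher delta delta Ct means lower PCK1 expression so positive values indicate hits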
Hep PGC-1a down = suppression of PGC-1a mRNA in primary hepatocytes, dose response, PGC-1a acetylation activator project, cell-based, primary mouse hepatocytes, RT-qPCR, cherry-pick; shares compounds with PGC1a Ac signal; PGC-1a mRNA qPCR, forskolin; top dose 26 µM; max activity (PGC-1a expression decrease), %; 240 tested, under 10 active;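 active = compound lowering PGC-1a expression with fitted half-maximal concentration at most twice its top tested dose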;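 note: 0% = neutral control wells median and 100% = positive control wells median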
An asterisk follows results filed as active. A selection follows.

SMILES	PGC1a Ac signal	others
C[C@@H]1CN([C@H](C)CO)C(=O)c2c(c3ccccc3n2C)-c2ccccc2CO[C@@H]1CN(C)C(=O)Oc1ccccc1	265*
C1=NCCc2c1[nH]c1ccccc21	156*
CCc1ccc(N2C(=O)NC(=O)/C(=C\C=C\c3ccco3)C2=O)cc1	114*
CCOC(=O)CNC(=O)N1Cc2ccc(Br)cc2-n2nncc2C1	-41
C[C@]12CC[C@H]3[C@@H](CC[C@]4(O)C[C@@H](O)CC[C@]34C=O)[C@@]1(O)CC[C@@H]2C1=CC(=O)OC1	-96
C[C@@H]1O[C@@H](O[C@@H]2C=C3CC[C@@H]4C(CC[C@]5(C)[C@@H](c6ccc(=O)oc6)CC[C@]45O)[C@@]3(C)CC2)[C@H](O)[C@H](O)[C@H]1O (stereo partly drawn)	-67
CN1C2CCC1/C(=C/c1ccccn1)C(=O)/C2=C\c1ccccn1	-78
C[C@H]1CCC/C=C/[C@@H]2C[C@H](O)C[C@H]2[C@@H](O)/C=C/C(=O)O1	-37
CC(=O)c1c(C)n(C2CCCCC2)c2ccc(O)cc12	-55
CN1CCN(Cc2cc(C(C)(C)C)c(O)c(C(C)(C)C)c2)CC1	130*
CC1OC(OC2CC(O)C3(CO)C4C(O)CC5(C)C(C6=CC(=O)OC6)CCC5(O)C4CCC3(O)C2)C(O)C(O)C1O (stereo not drawn)	-81
COC(=O)C12OCC34C(CC5C(C)=C(O)C(=O)CC5(C)C3C(O)C1O)OC(=O)C(OC(=O)/C=C(\C)C(C)C)C24 (stereo not drawn)	-86
CC(=O)OCC12CC(OC(=O)CC(C)C)C(C)=CC1OC1C(O)C(OC(C)=O)C2(C)C12CO2 (stereo not drawn)	-74
CC(=O)OC1CC(OC2C(O)CC(OC3C(O)CC(OC4CCC5(C)C(CCC6C5CCC5(C)C(C7=CC(=O)OC7)CCC65O)C4)OC3C)OC2C)OC(C)C1OC1OC(CO)C(O)C(O)C1O (stereo not drawn)	-56
CC(=O)OC(C)(C)/C=C/C(=O)C(C)(O)C1C(O)CC2(C)C3CC=C4C(CC(O)C(=O)C4(C)C)C3(C)C(=O)CC12C (stereo not drawn)	-70
c1ccc2c(N3CCNCC3)cccc2c1	-49
CC(=O)OC1CC(OC2C(O)CC(OC3C(O)CC(OC4CCC5(C)C(CCC6C5CCC5(C)C(C7=CC(=O)OC7)C(O)CC65O)C4)OC3C)OC2C)OC(C)C1OC1OC(CO)C(O)C(O)C1O (stereo not drawn)	-42
O=C1CN=C(c2ccc[nH]2)c2cc(Cl)ccc2N1	-41
O=c1c2ccccc2nc(/C=C/c2ccc([N+](=O)[O-])o2)n1-c1ccc(O)cc1	144*
CC(C)(O)/C=C/C(=O)[C@](C)(O)C1[C@H](O)C[C@@]2(C)C3CC=C4C(C[C@H](O)[C@@H](O)C4(C)C)[C@]3(C)C(=O)C[C@]12C (stereo partly drawn)	-65
CC1=C(C/C(C)=C/c2ccccc2)/C(=C/CO)[C@@H]2OC(=O)O[C@]2(C)C12CC2	-43
COc1ccc(CCNC2(C#N)CCCCC2)cc1OC	-84
COc1ccc(-n2nnnc2C(CCc2ccccc2)N2CCC(n3c(=O)[nH]c4ccccc43)CC2)cc1 (stereo not drawn)	-55
CC(=O)OC1(C)CC(C)C(=O)C(C(O)CC2CC(=O)NC(=O)C2)C1 (stereo not drawn)	-93
CCOc1ccccc1CNCCc1ccc2c(c1)OCO2	-40
CC(C)Oc1cccnc1N(C)C1CCN(Cc2ccccc2)CC1	-59
CCn1cc(C(=O)N2CCOCC2)c2ccccc21	-59
CNC(=O)c1cccn(Cc2ccc(C(F)(F)F)cc2)c1=O	68*
CC(=O)OC[C@]12CCC(C)=C[C@H]1O[C@@H]1[C@H](O)[C@@H](OC(C)=O)[C@@]2(C)[C@]12CO2	-86
O=C1CSC2N1CCNC21CCCCC1 (stereo not drawn)	-42

Compound activity (PubChem BioAssay)
